Reference: ChEMBL document CHEMBL4265871, “Novel alkylated azoles as potent antifungals” (Eur J Med Chem, 2017)
Values after ≈ are worked out from the molar mass of the structure shown. Active and inactive are the calls of the source. The calls are words filed in the database; no cut-off is given here.

Assays:
Aspergillus nidulans = assay: Antifungal activity against Aspergillus nidulans ATCC 38163 incubated for 48 hrs by CLSI M38-A2 protocol based method; format: functional; details: ATCC 38163, 48 h; for MIC: read-out: MIC100
Candida parapsilosis = assay: Antifungal activity against Candida parapsilosis ATCC 22019 incubated for 48 hrs by modified CLSI M27-A3 protocol based method; format: functional; details: Lodderomyces parapsilosis, ATCC 22019, 48 h; for MIC: read-out: MIC100
How it was run: (§1)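 For C. albicans ATCC 10231, C. krusei ATCC 6258 and C. parapsilosis ATCC 22019, MIC-0 was read, meaning complete growth inhibition. For azole controls, MIC-2 (50% growth inhibition) was reported instead. Caspofungin and voriconazole were tested here; other controls came from earlier work.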

Candida albicans [1] = assay: Antifungal activity against Candida albicans ATCC 10231 incubated for 48 hrs by modified CLSI M27-A3 protocol based method; format: functional; details: ATCC 10231, 48 h; for MIC: read-out: MIC100; how it was run: as §1
Candida albicans [2] = assay: Antifungal activity against ITC and FLC-resistant Candida albicans ATCC MYA-1003 incubated for 48 hrs by modified CLSI M27-A3 protocol based method; format: functional; details: ATCC MYA-1003, 48 h
How it was run: (§2)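 Because these Candida strains show trailing growth, MIC-2 was read, meaning 50% growth inhibition. Caspofungin and voriconazole were tested here; other controls came from earlier work.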

Candida albicans [3] = assay: Antifungal activity against ITC and FLC-susceptible Candida albicans ATCC MYA-2876 incubated for 48 hrs by modified CLSI M27-A3 protocol based method; format: functional; details: ATCC MYA-2876, 48 h; how it was run: as §2
Candida albicans [4] = assay: Antifungal activity against ITC and FLC-resistant Candida albicans ATCC MYA-90819 incubated for 48 hrs by modified CLSI M27-A3 protocol based method; format: functional; details: ATCC MYA-90819, 48 h
Candida albicans [5] = assay: Antifungal activity against ITC and FLC-resistant Candida albicans ATCC 1237 incubated for 48 hrs by modified CLSI M27-A3 protocol based method; format: functional; details: ATCC 1237, 48 h; how it was run: as §2
Candida albicans [6] = assay: Antifungal activity against ITC and FLC-susceptible Candida albicans ATCC MYA-2310 incubated for 48 hrs by modified CLSI M27-A3 protocol based method; format: functional; details: ATCC MYA-2310, 48 h
Aspergillus terreus = assay: Antifungal activity against Aspergillus terreus ATCC MYA-3633 incubated for 48 hrs by CLSI M38-A2 protocol based method; format: functional; details: ATCC MYA-3633, 48 h; for MIC: read-out: MIC100
Pichia kudriavzevii = assay: Antifungal activity against Candida krusei ATCC 6258 incubated for 48 hrs by modified CLSI M27-A3 protocol based method; format: functional; details: ATCC 6258, 48 h; for MIC: read-out: MIC100; how it was run: as §1
Nakaseomyces glabratus = assay: Antifungal activity against Candida glabrata ATCC 2001 incubated for 48 hrs by modified CLSI M27-A3 protocol based method; format: functional; details: ATCC 2001, 48 h
Candida albicans [7] = assay: Antifungal activity against Candida albicans ATCC 64124 incubated for 48 hrs by modified CLSI M27-A3 protocol based method; format: functional; details: ATCC 64124, 48 h
Aspergillus flavus = assay: Antifungal activity against Aspergillus flavus ATCC MYA-3631 incubated for 48 hrs by CLSI M38-A2 protocol based method; format: functional; details: ATCC MYA-3631, 48 h; for MIC: read-out: MIC100
Candida albicans [8] = assay: Induction of membrane permeabilization in Candida albicans ATCC 10231 at 1 to 4 times MIC incubated for 1 hr by propidium iodide staining based fluorescence microscopy; format: functional, organism-based
How it was run: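 C. albicans ATCC 10231 treated at 1× and 4× MIC and stained with propidium iodide, a membrane-impermeant dye, to detect membrane damage. Untreated cells, FLC (7.8 µg/mL) and KANB (C14) (7.8 µg/mL) serve as comparators.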

BEAS-2B = assay: Toxicity in human BEAS2B cells assessed as cell viability at 15.6 ug/ml incubated for 24 hrs by resazurin dye based assay
[9] = Hemolytic activity in mouse erythrocytes assessed as hemolysis level at 1.95 ug/ml incubated for 1 hr at 37 degC; format: ADME, cell-based, Erythrocyte; details: read-out: Activity
How it was run: (§3)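 Mouse erythrocytes incubated 1 h at 37 °C with test agents over 1.95 to 125 µg/mL. Percent lysis is read for each concentration.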

A549 = assay: Toxicity in human A549 cells assessed as cell viability at 15.6 ug/ml incubated for 24 hrs by resazurin dye based assay; details: a549, 24 h
[10] = Hemolytic activity in mouse erythrocytes assessed as hemolysis level at 31.3 ug/ml incubated for 1 hr at 37 degC; format: ADME, cell-based, Erythrocyte; details: read-out: Activity; how it was run: as §3
in vitro = details: mouse, erythrocyte
[11] = Hemolytic activity in mouse erythrocytes assessed as hemolysis level at 15.6 ug/ml incubated for 1 hr at 37 degC; format: ADME, cell-based, Erythrocyte; details: read-out: Activity; how it was run: as §3
[12] = Hemolytic activity in mouse erythrocytes assessed as hemolysis level at 125 ug/ml incubated for 1 hr at 37 degC; format: ADME, cell-based, Erythrocyte; details: read-out: Activity; how it was run: as §3
[13] = Hemolytic activity in mouse erythrocytes assessed as hemolysis level at 7.8 ug/ml incubated for 1 hr at 37 degC; format: ADME, cell-based, Erythrocyte; details: read-out: Activity; how it was run: as §3
[14] = Hemolytic activity in mouse erythrocytes assessed as hemolysis level at 3.9 ug/ml incubated for 1 hr at 37 degC; format: ADME, cell-based, Erythrocyte; details: read-out: Activity; how it was run: as §3

SMILES | MIC (Aspergillus nidulans) [µM] | MIC (Candida parapsilosis) [µM] | MIC (Candida albicans [1]) [µM] | MIC50 (Candida albicans [2]) [µM] | MIC50 (Candida albicans [3]) [µM] | MIC50 (Candida albicans [4]) [µM] | MIC50 (Candida albicans [5]) [µM] | MIC50 (Candida albicans [6]) [µM] | MIC (Aspergillus terreus) [µM] | MIC (Pichia kudriavzevii) [µM] | MIC50 (Nakaseomyces glabratus) [µM] | MIC50 (Candida albicans [7]) [µM] | MIC (Aspergillus flavus) [µM] | other results
CCCC(O)(Cn1cncn1)c1ccc(F)cc1F (stereo not drawn) | 29.2 (≈ 7.8 µg/mL) | 0.22 (≈ 0.0588 µg/mL) | 14.6 (≈ 3.9 µg/mL) | 14.6 (≈ 3.9 µg/mL) | 58.4 (≈ 15.6 µg/mL) | 58.4 (≈ 15.6 µg/mL) | 117 (≈ 31.3 µg/mL) | 29.2 (≈ 7.8 µg/mL) | 58.4 (≈ 15.6 µg/mL) | 0.22 (≈ 0.0588 µg/mL) | > 117 | 117 (≈ 31.3 µg/mL) | > 117 | –
CCCCCC(O)(Cn1cncn1)c1cccc(Cl)c1 (stereo not drawn) | 0.2 (≈ 0.0588 µg/mL) | > 106 | > 106 | > 106 | > 106 | 13.3 (≈ 3.91 µg/mL) | 6.6 (≈ 1.94 µg/mL) | 6.6 (≈ 1.94 µg/mL) | 1.6 (≈ 0.47 µg/mL) | > 106 | > 106 | 106 (≈ 31.3 µg/mL) | 13.3 (≈ 3.91 µg/mL) | –
CCC(O)(Cn1cncn1)c1ccc(Cl)cc1Cl (stereo not drawn) | 27.3 (≈ 7.81 µg/mL) | < 0.1 | 13.6 (≈ 3.89 µg/mL) | 6.8 (≈ 1.95 µg/mL) | 3.4 (≈ 0.973 µg/mL) | 0.84 (≈ 0.24 µg/mL) | 3.4 (≈ 0.973 µg/mL) | 3.4 (≈ 0.973 µg/mL) | 13.6 (≈ 3.89 µg/mL) | 3.4 (≈ 0.973 µg/mL) | 13.6 (≈ 3.89 µg/mL) | > 109 | 54.5 (≈ 15.6 µg/mL) | –
CCCCCCC(O)(Cn1cncn1)c1cccc(F)c1 (stereo not drawn) | 13.4 (≈ 3.9 µg/mL) | 6.7 (≈ 1.95 µg/mL) | > 107 | 107 (≈ 31.3 µg/mL) | 6.7 (≈ 1.95 µg/mL) | 6.7 (≈ 1.95 µg/mL) | 3.3 (≈ 0.962 µg/mL) | 6.7 (≈ 1.95 µg/mL) | 107 (≈ 31.3 µg/mL) | 13.4 (≈ 3.9 µg/mL) | 26.8 (≈ 7.81 µg/mL) | > 107 | > 107 | –
CCCCCCCCCCC(O)(Cn1cncn1)c1ccc(F)cc1F (stereo not drawn) | 0.66 (≈ 0.241 µg/mL) | 0.33 (≈ 0.121 µg/mL) | 21.3 (≈ 7.78 µg/mL) | > 85.6 | 21.3 (≈ 7.78 µg/mL) | 85.6 (≈ 31.3 µg/mL) | > 85.6 | 21.3 (≈ 7.78 µg/mL) | 10.7 (≈ 3.91 µg/mL) | 0.66 (≈ 0.241 µg/mL) | 21.3 (≈ 7.78 µg/mL) | 42.7 (≈ 15.6 µg/mL) | > 85.6 | Activity (Candida albicans [8]): inactive
C[C@@H]1[C@H](O)[C@@H](C)/C=C/C=C/C=C/C=C/C=C/C=C/C=C/[C@H](O[C@@H]2O[C@H](C)[C@@H](O)[C@H](N)[C@@H]2O)C[C@@H]2O[C@](O)(C[C@@H](O)C[C@@H](O)[C@H](O)CC[C@@H](O)C[C@@H](O)CC(=O)O[C@H]1C)C[C@H](O)[C@H]2C(=O)O [AMPHOTERICIN B] | 16.9 (≈ 15.6 µg/mL) | 2.1 (≈ 1.94 µg/mL) | – | – | – | – | – | – | 4.2 (≈ 3.88 µg/mL) | – | – | – | – | viability (BEAS-2B): 30%; hemolysis at 1 h, 1.95 ug/ml [9]: 1.7%; viability (A549): 30%; MIC (Candida albicans [3]; read-out: MIC100): 2.1 µM (≈ 1.94 µg/mL); MIC (Candida albicans [4]): 1.1 µM (≈ 1.02 µg/mL); hemolysis at 1 h, 31.3 ug/ml [10]: 80%; MIC (Candida albicans [6]; read-out: MIC100): 2.1 µM (≈ 1.94 µg/mL); hemolysis at 1 h (in vitro): 90.3%; hemolysis at 1 h, 15.6 ug/ml [11]: 32%; hemolysis at 1 h, 125 ug/ml [12]: 92.6%; MIC (Nakaseomyces glabratus): 2.1 µM (≈ 1.94 µg/mL); hemolysis at 1 h, 7.8 ug/ml [13]: 3.7%; hemolysis at 1 h, 3.9 ug/ml [14]: 3.4%
CCC(C)n1ncn(-c2ccc(N3CCN(c4ccc(OCC5COC(Cn6cncn6)(c6ccc(Cl)cc6Cl)O5)cc4)CC3)cc2)c1=O (stereo not drawn) [ITRACONAZOLE] | – | – | – | 44.4 (≈ 31.3 µg/mL) | 11.1 (≈ 7.83 µg/mL) | 44.4 (≈ 31.3 µg/mL) | 44.4 (≈ 31.3 µg/mL) | 44.4 (≈ 31.3 µg/mL) | – | – | 11.1 (≈ 7.83 µg/mL) | > 88.6 | – | MIC50 (Aspergillus nidulans): 0.28 µM (≈ 0.198 µg/mL); MIC50 (Candida parapsilosis): 0.17 µM (≈ 0.12 µg/mL); MIC50 (Candida albicans [1]): 0.71 µM (≈ 0.501 µg/mL); MIC50 (Aspergillus terreus): 1.4 µM (≈ 0.988 µg/mL); MIC50 (Pichia kudriavzevii): 0.68 µM (≈ 0.48 µg/mL); MIC50 (Aspergillus flavus): 0.68 µM (≈ 0.48 µg/mL)
N[n+]1cnn(CC(=O)c2ccc(Cl)cc2Cl)c1 | > 102 | > 102 | > 102 | > 102 | > 102 | > 102 | > 102 | > 102 | > 102 | > 102 | > 102 | > 102 | > 102 | –
